Data on twelve molecules can be found in ChEMBL document CHEMBL3751733, “Synergistic Antifungal Meroterpenes and Dioxolanone Derivatives from the Endophytic Fungus Guignardia sp” (J Nat Prod, 2015).

For one series, the system named is Staphylococcus aureus. Kind of series: Antibacterial activity against Staphylococcus aureus ATCC 25923 by broth microdilution method. It counts as functional. An outline of the steps:
(§1)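 Broth microdilution in 96-well plates; MIC read by comparing OD with the growth control; amoxicillin and streptomycin as positive controls.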
(Dilution methods test growth across graded concentrations, often in twofold steps.)

The subject of another series is Bacillus subtilis. Kind of series: Antibacterial activity against Bacillus subtilis ATCC 6633 by broth microdilution method. It counts as functional. An outline of the steps: as §1
In the next series the test system is Escherichia coli. As to the kind of experiment: Antibacterial activity against Escherichia coli ATCC 25922 by broth microdilution method. Type of series: functional. An outline of the steps: as §1
The test system of series [1] is Candida albicans. As to the kind of experiment: Antibiofilm activity against Candida albicans ATCC 24433 after 24 hrs by XTT-based colorimetric assay. Type of series: functional. Particulars: ATCC 24433, 24 h. An outline of the steps: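 XTT assay: YPD overnight culture, PBS-washed, 1.0 × 10^6 cfu/mL in RPMI-1640/MOPS; biofilms formed at 37 °C for 24 h, washed, then treated 24 h at 37 °C; 0.5 mg/mL XTT for 2 h, read at 490 nm. MIC = lowest concentration giving ≥80% reduction in XTT signal.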
(In general: Formazan colour is commonly taken as a measure of viable cells.)

The test system of the next series is Pseudomonas aeruginosa. As to the kind of experiment: Antibacterial activity against Pseudomonas aeruginosa ATCC 9027 by broth microdilution method. It counts as functional. An outline of the steps: as §1
The test system of another series is U2OS. Kind of series: Cytotoxicity against human U2OS cells by MTT assay. It counts as cell-based. An outline of the steps: (§2)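 MTT assay with cisplatin as positive control.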
Another series relates to MCF7. As to the kind of experiment: Cytotoxicity against human MCF7 cells by MTT assay. Type of series: cell-based. In outline: as §2
The next series has as its system HepG2. As to the kind of experiment: Cytotoxicity against human HepG2 cells by MTT assay. Type of series: cell-based. An outline of the steps:
as §2

Series [2] relates to Candida albicans. Kind of series: Antibiofilm activity against Candida albicans ATCC 24433 after 24 hrs in presence of fluconazole by XTT-based colorimetric assay. Particulars: ATCC 24433, 24 h. Type of series: functional. In outline:
(§3)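 Preformed biofilms (1.0 × 10^6 cfu/mL in RPMI-1640/MOPS, 37 °C, 24 h) treated 24 h at 37 °C in a checkerboard: compounds 160 to 5 μg/mL, fluconazole 500 to 8 μg/mL. Read by 0.5 mg/mL XTT for 2 h at 490 nm, ≥80% reduction as endpoint; FICI calculated.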

Series [3] has as its system Candida albicans. Kind of series: Synergistic antibiofilm activity against Candida albicans ATCC 24433 assessed as fractional inhibition concentration ratio after 24 hrs in presence of fluconazole by checkerboard assay. It counts as functional. In outline:
as §3

Series [4] concerns Candida albicans. Kind of series: Synergistic antibiofilm activity against Candida albicans ATCC 24433 assessed as fractional inhibition concentration index after 24 hrs in presence of fluconazole checkerboard assay. Type of series: functional. An outline of the steps: as §3

Each structure is given as a SMILES string. In brackets after ≈: the same amount, converted by molar mass.

Turning to `C=C(C)[C@@H]1CC[C@@]2(C)OC3=C(C[C@@H]12)C(=O)[C@](O)(CO)C[C@@H]3O`, the MIC – broadly, the lowest concentration found to suppress growth – is more than 100 µg/mL in the series on Staphylococcus aureus, 89.3 µg/mL (≈ 290 µM) in the series on Bacillus subtilis, more than 100 µg/mL in the series on Escherichia coli and more than 100 µg/mL with Pseudomonas aeruginosa. This molecule also showed an MIC80 in the series with Candida albicans [1] of more than 200 µg/mL. Besides, the Activity entry with U2OS, in the series on MCF7 and with HepG2 was “Non-toxic” throughout.

Turning to `CC1(C)S[C@@H]2[C@H](NC(=O)[C@H](N)c3ccc(O)cc3)C(=O)N2[C@H]1C(=O)O` [AMOXICILLIN], the figures for the MIC in the series on Staphylococcus aureus and in the series on Bacillus subtilis were 0.8 µg/mL (≈ 2.19 µM) and 1 µg/mL (≈ 2.74 µM), respectively.

`COC(=O)[C@]1(C(C)C)OC(=O)/C(=C\c2ccc(O)cc2)O1` registered an MIC80 in the series on Candida albicans [1] of more than 200 µg/mL. Further, the Activity entry in the series on U2OS, in the series on MCF7 and in the series on HepG2 was “Non-toxic” in each case.

`C=C(C)[C@@H]1C[C@H](O)[C@@]2(C)OC3=C(C[C@@H]12)C(=O)[C@](O)(CO)C[C@@H]3O`: the figures for the MIC80 in the series on Candida albicans [1] and in the series with Candida albicans [2] were more than 200 µg/mL and 80 µg/mL, respectively. The Ratio in the series on Candida albicans [3] is listed as less than 0.4. Moreover, the “fractional inhibitory concentration index (FICI)” value in the series on Candida albicans [4] is on record as less than 0.46. Besides, the Activity entry in the series with U2OS, in the series on MCF7 and with HepG2 was “Non-toxic” throughout.

Consider `C=C(C)[C@@H]1CC[C@@]2(C)OC3=C(C[C@@H]12)C(=O)[C@H](OC)C[C@@H]3O`, for which the MIC in the series on Staphylococcus aureus is more than 100 µg/mL; against Bacillus subtilis, 37.3 µg/mL (≈ 128 µM); in the series with Escherichia coli, more than 100 µg/mL; against Pseudomonas aeruginosa it was more than 100 µg/mL. In the series with Candida albicans [1], this molecule gave an MIC80 of more than 200 µg/mL. For the same molecule, the Activity result in the series with U2OS, with MCF7 and with HepG2 was “Non-toxic” each time.

For the molecule `C=C(COC(C)=O)[C@@H]1CC[C@@]2(C)OC3=C(C[C@@H]12)C(=O)[C@]1(O)CO[C@H]3C1`, the MIC80 against Candida albicans [1] was more than 200 µg/mL. The Activity entry in the series with U2OS, in the series on MCF7 and in the series with HepG2 was “Non-toxic” throughout.

`C=C(C)[C@@H]1CC[C@@]2(C)OC3=C(C[C@@H]12)C(=O)[C@@H](OC)C[C@@H]3O`: in the series on Candida albicans [1], the MIC80 is more than 200 µg/mL. Besides, the Activity result in the series with U2OS, in the series on MCF7 and in the series with HepG2 was “Non-toxic” in each case.

As to `CN[C@@H]1[C@H](O[C@H]2[C@H](O[C@H]3[C@H](O)[C@@H](O)[C@H](N=C(N)N)[C@@H](O)[C@@H]3N=C(N)N)O[C@@H](C)[C@]2(O)C=O)O[C@@H](CO)[C@H](O)[C@H]1O` [STREPTOMYCIN], the MIC came to 2.4 µg/mL (≈ 4.13 µM) with Escherichia coli and 1.7 µg/mL (≈ 2.92 µM) against Pseudomonas aeruginosa.

In the case of `C=C(C)[C@@H]1CC[C@@]2(C)OC3=C(C[C@@H]12)C(=O)[C@@H]1C[C@@]3(O)CO1`, in the series with Candida albicans [1], the MIC80 was more than 200 µg/mL. The Activity result in the series on U2OS, in the series on MCF7 and in the series with HepG2 was “Non-toxic” in each case.

The molecule `C=C(CO)[C@@H]1CC[C@@]2(C)OC3=C(C[C@@H]12)C(=O)[C@]1(O)CO[C@H]3C1` registered an MIC80 against Candida albicans [1] of more than 200 µg/mL. Besides, the Activity result in the series on U2OS, in the series with MCF7 and with HepG2 was “Non-toxic” in each case.

Regarding `C=C(C)[C@@H]1CC[C@@]2(C)OC3=C(C[C@@H]12)C(=O)[C@H](O)C[C@@H]3O`, in the series with Candida albicans [1], the MIC80 was more than 200 µg/mL. In addition, the Activity entry in the series with U2OS, with MCF7 and with HepG2 was “Non-toxic” each time.

Consider `C=C(C)[C@@H]1C[C@H](O)[C@@]2(C)OC3=C(C[C@@H]12)C(=O)[C@]1(O)CO[C@H]3C1`, for which the MIC80 in the series on Candida albicans [1] was more than 200 µg/mL; with Candida albicans [2], 80 µg/mL. In addition, in the series with Candida albicans [3], the Ratio is less than 0.4. Further, the “fractional inhibitory concentration index (FICI)” value in the series with Candida albicans [4] is less than 0.46. Further, the Activity entry in the series on U2OS, in the series on MCF7 and in the series on HepG2 was “Non-toxic” throughout.
